We go through 28 molecules from ChEMBL document CHEMBL1932966, “Pyrrolo- and pyrazolo-[3,4-e][1,2,4]triazolo[1,5-c]pyrimidines as adenosine receptor antagonists” (Bioorg Med Chem, 2012).

pIC50, pKi: −log10 of the molar value.

Experiment [1] concerns the target T1, Adenosine receptor A1 (Homo sapiens, UniProt P30542).
T1 sequence (P30542 whole entry): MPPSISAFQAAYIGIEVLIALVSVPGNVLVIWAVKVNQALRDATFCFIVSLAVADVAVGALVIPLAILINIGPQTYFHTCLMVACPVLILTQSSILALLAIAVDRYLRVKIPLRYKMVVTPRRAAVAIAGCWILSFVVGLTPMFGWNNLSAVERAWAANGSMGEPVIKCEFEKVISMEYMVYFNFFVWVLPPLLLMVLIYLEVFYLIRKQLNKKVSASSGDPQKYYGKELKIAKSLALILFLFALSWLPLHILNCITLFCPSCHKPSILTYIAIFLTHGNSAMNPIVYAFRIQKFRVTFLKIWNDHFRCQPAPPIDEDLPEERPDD
Briefly: Displacement of [3H]-DPCPX from human adenosine A1 receptor expressed in CHO cells after 120 mins by liquid scintillation counting. The format is cell-based. In general terms: In a radioligand displacement assay an active substance lowers the binding of a labelled ligand.

The target in experiment [2] is T2, Adenosine receptor A2a (Homo sapiens, UniProt P29274). Briefly: Displacement of [3H]-ZM 241385 from human adenosine A2A receptor expressed in CHO cells after 60 mins by liquid scintillation counting. Type of experiment: cell-based.
T2 sequence (P29274 whole entry): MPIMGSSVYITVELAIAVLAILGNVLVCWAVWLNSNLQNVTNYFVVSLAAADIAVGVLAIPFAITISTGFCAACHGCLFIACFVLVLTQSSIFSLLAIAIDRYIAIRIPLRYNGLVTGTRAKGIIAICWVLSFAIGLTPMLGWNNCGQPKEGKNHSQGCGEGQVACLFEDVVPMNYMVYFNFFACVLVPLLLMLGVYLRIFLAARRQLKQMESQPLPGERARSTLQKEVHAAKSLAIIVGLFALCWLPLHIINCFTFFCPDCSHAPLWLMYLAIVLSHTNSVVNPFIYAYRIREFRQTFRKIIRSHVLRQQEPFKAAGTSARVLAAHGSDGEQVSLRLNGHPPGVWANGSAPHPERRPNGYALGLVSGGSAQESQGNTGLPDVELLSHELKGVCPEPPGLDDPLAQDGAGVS
For experiment [3], the target named is T3, Adenosine receptor A3 (Homo sapiens, UniProt P0DMS8).
T3 sequence (P0DMS8 whole entry): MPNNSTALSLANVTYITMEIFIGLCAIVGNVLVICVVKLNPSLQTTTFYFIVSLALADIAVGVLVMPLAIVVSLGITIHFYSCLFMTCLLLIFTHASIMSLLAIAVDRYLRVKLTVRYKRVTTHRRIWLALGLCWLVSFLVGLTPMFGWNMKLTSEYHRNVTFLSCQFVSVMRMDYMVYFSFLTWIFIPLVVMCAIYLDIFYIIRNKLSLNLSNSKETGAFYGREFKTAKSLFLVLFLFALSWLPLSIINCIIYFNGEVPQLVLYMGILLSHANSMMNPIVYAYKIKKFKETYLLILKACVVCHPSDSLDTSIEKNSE
The experiment can be described thus: Displacement of [3H]-MRE-3008-F20 from human adenosine A3 receptor expressed in CHO cells after 120 mins by liquid scintillation counting. Type of experiment: cell-based.

The target in experiment [4] is T4, Adenosine receptor A2b (Homo sapiens, UniProt P29275).
T4 sequence (P29275 whole entry): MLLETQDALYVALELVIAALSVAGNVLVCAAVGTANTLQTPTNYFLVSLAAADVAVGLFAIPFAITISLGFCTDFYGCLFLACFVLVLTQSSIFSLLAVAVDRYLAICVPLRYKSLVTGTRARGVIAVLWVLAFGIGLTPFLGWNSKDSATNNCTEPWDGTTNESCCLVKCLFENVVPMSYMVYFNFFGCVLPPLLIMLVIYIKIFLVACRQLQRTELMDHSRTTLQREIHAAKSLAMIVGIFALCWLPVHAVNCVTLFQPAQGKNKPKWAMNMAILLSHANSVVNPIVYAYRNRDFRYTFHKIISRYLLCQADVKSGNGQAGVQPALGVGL
The format is functional, cell-based, CHO.

For experiment [5], the target named is T3, Adenosine receptor A3. Briefly: Antagonist activity at human adenosine A3 receptor expressed in forskolin-stimulated CHO cells assessed as inhibition of Cl-IB-MECA-induced cAMP production by competition protein binding assay. Type of experiment: functional, cell-based. In short, it runs like this: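 CHO cells stably expressing human A3 receptor were harvested with dilute trypsin and preincubated for 10 min at 37 °C in pH 7.4 buffer with 2 IU/mL adenosine deaminase and the phosphodiesterase inhibitor Ro 20-1724. Antagonism of 100 nM Cl-IB-MECA was run with forskolin present. The reaction was stopped with cold 6% TCA and extracted with ether. cAMP was read against [3H]cAMP and bovine adrenal binding protein. IC50 came from sigmoid fitting.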

For experiment [6], the target named is T5, Adenosine receptor A1 (Homo sapiens) (UniProt P30542).
T5 sequence (whole entry): T1 sequence (P30542 whole entry)
The experiment can be described thus: Displacement of [3H]-DPCPX from human adenosine A1 receptor expressed in CHO cells at 1 uM after 120 mins by liquid scintillation counting. The format is cell-based. In short, it runs like this: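 Percent inhibition at a single concentration of 1 nM [3H]DPCPX binding to hA1-CHO membranes in 50 mM Tris HCl, pH 7.4. Membranes were pretreated with 2 IU/mL adenosine deaminase for 30 min at 37 °C. Incubation was 120 min at 25 °C, and bound label was separated by GF/B glass-fibre filtration.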

In experiment [7] the target is T2, Adenosine receptor A2a. The experiment can be described thus: Displacement of [3H]-ZM 241385 from human adenosine A2A receptor expressed in CHO cells at 1 uM after 60 mins by liquid scintillation counting. Type of experiment: cell-based.
Experiment [8] deals with T6, Adenosine receptor A3 (Homo sapiens) (UniProt P0DMS8).
T6 sequence (whole entry): T3 sequence (P0DMS8 whole entry)
Briefly: Displacement of [3H]-MRE-3008-F20 from human adenosine A3 receptor expressed in CHO cells at 1 uM after 120 mins by liquid scintillation counting. The format is cell-based. The method, boiled down: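 Membranes from hA3-CHO cells in 50 mM Tris HCl, 10 mM MgCl2, 1 mM EDTA, pH 7.4, pretreated with adenosine deaminase (2 IU/mL, 30 min, 37 °C). Incubation 120 min at 4 °C. Non-specific binding with unlabelled MRE3008F20. GF/B filtration.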

The target in experiment [9] is Adenosine receptor A2B (Homo sapiens) (UniProt P29275). The settings on record: CHO, at 1 µM.

The term pKi denotes −log10 of the Ki, conventionally taken in molar units. The low end stands for a large Ki, the high end for a small Ki. The pIC50 is the IC50 on a negative log10 scale, so that one unit is a factor of ten. As to `Cn1cc2nc(N)n3nc(-c4ccco4)nc3c2n1`, the pKi in experiment [1] is 7.52; in [2], 8.09; in experiment [3], 6.90. Also, the negative logarithm of the IC50 (pIC50) in [4] is 7.48.

Turning to `CCCn1ncc2nc(N)n3nc(-c4ccco4)nc3c21`, the results for the pKi in experiment [1], in experiment [2] and in [3] were 7.85, 7.92 and 7.08, respectively. For the same molecule, the values for the pIC50 in [4] and in experiment [5] were 7.40 and 6.30, respectively.

Regarding `Nc1nc2cn(CCCc3ccccc3)nc2c2nc(-c3ccco3)nn12`, the pKi was 8.15 in [1], 7.96 in experiment [2] and 6.28 in experiment [3]. The same molecule gave a pIC50 in [4] of 7.49.

For `COc1ccc(NC(=O)Nc2nc3cn(CCc4ccccc4)cc3c3nc(-c4ccco4)nn23)cc1`, the pKi in experiment [1] was 6.75; in experiment [2] it was 6.83; in experiment [3] it was 7.92. Further, in experiment [4], the pIC50 is 6.13.

Take `COc1ccc(NC(=O)Nc2nc3cn(C)cc3c3nc(-c4ccco4)nn23)cc1`: the pKi was 6.10 in experiment [1], 6.30 in experiment [2] and 7.82 in [3]. Moreover, the pIC50 was 6.08 in [4] and 7.12 in experiment [5].

For the molecule `CCCn1cc2nc(N)n3nc(-c4ccco4)nc3c2c1`, the pKi in experiment [1] was 7.46; in [2], 7.52; in experiment [3], 7.26. The pIC50 in [4] was 7.05.

Take `COc1ccc(NC(=O)Nc2nc3cn(CCc4ccccc4)nc3c3nc(-c4ccco4)nn23)cc1`: the results for the pKi in experiment [1], in experiment [2] and in [3] were 6.12, 6.17 and 6.50, respectively. Besides, in experiment [4], the pIC50 was 6.26.

Take `CCCn1cc2nc(N)n3nc(-c4ccco4)nc3c2n1`: the pKi in [1] was 7.66; in [2] it was 7.77; in experiment [3], 6.36. This molecule gave a pIC50 in experiment [4] of 7.35.

Turning to `COc1ccc(NC(=O)Nc2nc3cnn(CCc4ccccc4)c3c3nc(-c4ccco4)nn23)cc1`, the results for the pKi in [1], in [2] and in experiment [3] were 6.28, 6.20 and 6.68, respectively. Also, in [4], the pIC50 is 6.11.

Broadly, the inhibition is the change of the read-out against control, counted positive when it falls. The low end stands for a weak effect, the high end for a strong effect. For the molecule `Cn1ncc2nc(N3CCOCC3)n3nc(-c4ccco4)nc3c21`, the pKi in [1], in [2] and in [3] was < 6.00 throughout. Moreover, in experiment [4], the pIC50 was < 6.00. In addition, the inhibition in [6] came to 6%; in [7] it was 4%; in experiment [8], 1%; in experiment [9], 4%.

Consider `Nc1nc2cn(CCc3ccccc3)cc2c2nc(-c3ccco3)nn12`, for which the pKi is 8.37 in [1], 8.41 in experiment [2] and 6.91 in experiment [3]. For the same molecule, the negative logarithm of the IC50 (pIC50) in experiment [4] was 7.34.

As for `Cn1ncc2nc(N3CCN(c4ccccc4)CC3)n3nc(-c4ccco4)nc3c21`, the pKi in [1], in experiment [2] and in experiment [3] was < 6.00 each time. In addition, the pIC50 in experiment [4] was < 6.00. In addition, the inhibition in experiment [6] turned out to be 8%; in experiment [7] it was 9%; in experiment [8] it was 1%; in experiment [9], 5%.

In the case of `CN1CCN(c2nc3cnn(C)c3c3nc(-c4ccco4)nn23)CC1`, the pKi in [1], in experiment [2] and in [3] was < 6.00 throughout. Besides, in experiment [4], the pIC50 is < 6.00. Also, the inhibition came out at 5% in experiment [6], 2% in [7], 1% in experiment [8] and 2% in experiment [9].

Consider `COc1ccc(NC(=O)Nc2nc3cnn(CCCc4ccccc4)c3c3nc(-c4ccco4)nn23)cc1`, for which the pKi in experiment [1], in experiment [2] and in [3] was < 6.00 in each case. Besides, the pIC50 in experiment [4] is < 6.00. Moreover, the inhibition in experiment [6] amounted to 38%; in [7], 32%; in experiment [8] it was 25%; in experiment [9], 32%.

With `Nc1nc2cn(CCc3ccccc3)nc2c2nc(-c3ccco3)nn12`, the values for the negative logarithm of the Ki (pKi) in experiment [1], in experiment [2] and in experiment [3] were 8.31, 8.04 and 6.50, respectively. Besides, the pIC50 in experiment [4] is 7.57.

As to `COc1ccc(NC(=O)Nc2nc3cn(C)nc3c3nc(-c4ccco4)nn23)cc1`, the pKi was 6.03 in experiment [1], 6.65 in experiment [2] and 6.96 in experiment [3]. Also, the pIC50 in [4] was 6.24.

Consider `Cn1ncc2nc(NC3CCCCC3)n3nc(-c4ccco4)nc3c21`, for which the negative logarithm of the Ki (pKi) in experiment [1] was 7.92; in experiment [2] it was 6.92; in [3], 6.29. This molecule also showed a pIC50 in experiment [4] of 6.04.

With `Cn1cc2nc(N)n3nc(-c4ccco4)nc3c2c1`, the values for the pKi in experiment [1], in experiment [2] and in [3] were 7.00, 7.70 and 7.30, respectively. In addition, in [4], the negative-log IC50 (pIC50) is 7.38.

Consider `Nc1nc2cn(CCCc3ccccc3)cc2c2nc(-c3ccco3)nn12`, for which the pKi in experiment [1] was 7.74; in experiment [2], 7.30; in [3], 6.62. Moreover, in experiment [4], the pIC50 is 6.60.

For `COc1ccc(NC(=O)Nc2nc3cn(CCCc4ccccc4)nc3c3nc(-c4ccco4)nn23)cc1`, the results for the pKi in [1], in experiment [2] and in experiment [3] were < 6.00, < 6.00 and 6.09, respectively. In experiment [4], the pIC50 is < 6.00. In addition, the inhibition in experiment [6] turned out to be 35%; in experiment [7], 31%; in experiment [9], 31%.

For the molecule `Nc1nc2cnn(CCc3ccccc3)c2c2nc(-c3ccco3)nn12`, the pKi is 7.48 in experiment [1], 7.38 in [2] and 6.22 in experiment [3]. Further, the pIC50 in experiment [4] was 6.50.

For `COc1ccc(NC(=O)Nc2nc3cn(CCCc4ccccc4)cc3c3nc(-c4ccco4)nn23)cc1`, the pKi in experiment [1] was 6.68; in [2] it was 6.89; in experiment [3], 7.89. For the same molecule, in experiment [4], the pIC50 is < 6.00. The molecule further displayed an inhibition in [9] of 12%.

Consider `CCCn1ncc2nc(NC(=O)Nc3ccc(OC)cc3)n3nc(-c4ccco4)nc3c21`, for which the figures for the pKi in [1], in experiment [2] and in experiment [3] were 7.21, 7.70 and 6.79, respectively. This molecule also had a pIC50 in experiment [4] of 7.49.

For `Cn1cc2nc(NC(=O)Nc3ccncc3)n3nc(-c4ccco4)nc3c2c1`, the figures for the pKi in experiment [1], in experiment [2] and in experiment [3] were 6.45, < 6.00 and 6.95, respectively. Moreover, the negative logarithm of the IC50 (pIC50) in experiment [4] is < 6.00. Moreover, the inhibition in experiment [7] came out at 13%; in [9], 8%.

`Nc1nc2cnn(CCCc3ccccc3)c2c2nc(-c3ccco3)nn12`: the negative logarithm of the Ki (pKi) in experiment [1] was 7.07; in [2], 6.91; in [3] it was 6.10. Moreover, in experiment [4], the pIC50 was 6.23.

Regarding `COc1ccc(NC(=O)Nc2nc3cnn(C)c3c3nc(-c4ccco4)nn23)cc1`, the pKi in experiment [1] is 6.89; in [2] it was 7.17; in experiment [3] it was 7.21. For the same molecule, in experiment [4], the pIC50 was 6.91.

With `Nc1nc2c(cnn2CCc2ccccc2)c2nc(-c3ccco3)nn12` [SCH-58261], the negative logarithm of the Ki (pKi) in experiment [3] is < 5.00.

`Cn1ncc2nc(N)n3nc(-c4ccco4)nc3c21`: the pKi in [1] was 8.00; in experiment [2], 8.44; in experiment [3] it was 6.13. For the same molecule, in experiment [4], the pIC50 is 7.51.
